Experimental data taken from ChEMBL document CHEMBL1641461, “Azaindoles as potent CRTH2 receptor antagonists” (Bioorg Med Chem Lett, 2011).

Legend:
[1] = target: T1, Prostaglandin D2 receptor (Homo sapiens, UniProt Q13258); assay: Displacement of radioligand from prostanoid DP receptor expressed in HEK293 cells by competitive binding assay; format: cell-based
T1 sequence (Q13258 whole entry): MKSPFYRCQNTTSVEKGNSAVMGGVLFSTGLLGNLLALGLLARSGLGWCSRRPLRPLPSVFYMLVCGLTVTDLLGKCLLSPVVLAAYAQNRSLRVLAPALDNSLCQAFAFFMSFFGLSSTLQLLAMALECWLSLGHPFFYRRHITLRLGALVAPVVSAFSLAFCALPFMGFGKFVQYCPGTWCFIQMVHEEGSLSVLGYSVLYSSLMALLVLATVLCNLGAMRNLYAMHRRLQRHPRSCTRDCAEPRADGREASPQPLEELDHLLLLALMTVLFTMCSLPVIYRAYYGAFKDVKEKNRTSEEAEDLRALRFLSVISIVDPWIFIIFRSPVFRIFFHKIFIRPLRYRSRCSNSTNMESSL

Thromboxane A2 receptor = target: T2, Thromboxane A2 receptor (Homo sapiens, UniProt P21731); assay: Displacement of radioligand from prostanoid TP receptor expressed in HEK293 cells by competitive binding assay; format: cell-based
T2 sequence (P21731 whole entry): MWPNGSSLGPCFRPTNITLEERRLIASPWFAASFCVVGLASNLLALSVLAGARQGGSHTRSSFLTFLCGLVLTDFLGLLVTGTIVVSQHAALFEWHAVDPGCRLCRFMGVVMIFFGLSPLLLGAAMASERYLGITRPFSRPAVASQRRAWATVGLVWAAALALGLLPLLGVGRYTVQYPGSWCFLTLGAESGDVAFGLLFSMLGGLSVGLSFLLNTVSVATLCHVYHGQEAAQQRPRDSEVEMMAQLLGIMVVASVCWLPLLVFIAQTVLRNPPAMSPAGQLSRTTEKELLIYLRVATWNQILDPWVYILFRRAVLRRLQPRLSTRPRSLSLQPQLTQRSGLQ

[2] = target: T3, Prostaglandin D2 receptor 2 (Homo sapiens, UniProt Q9Y5Y4); assay: Displacement of radioligand from human CRTH2 expressed in HEK293 cells by competitive binding assay; format: cell-based
T3 sequence (Q9Y5Y4 whole entry): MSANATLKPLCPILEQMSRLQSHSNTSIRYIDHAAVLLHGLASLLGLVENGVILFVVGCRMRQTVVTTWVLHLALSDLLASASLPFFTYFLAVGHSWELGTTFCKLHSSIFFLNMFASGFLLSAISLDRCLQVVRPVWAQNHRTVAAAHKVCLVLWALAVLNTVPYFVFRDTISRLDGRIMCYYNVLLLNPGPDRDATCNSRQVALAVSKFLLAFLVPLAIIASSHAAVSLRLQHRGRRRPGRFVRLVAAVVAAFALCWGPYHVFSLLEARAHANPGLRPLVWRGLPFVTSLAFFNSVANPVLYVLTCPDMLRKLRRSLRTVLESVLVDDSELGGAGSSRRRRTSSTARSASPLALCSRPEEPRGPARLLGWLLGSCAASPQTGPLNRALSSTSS
How it was run: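 Radioligand competition binding on membranes from HEK293 (EBNA) cells stably expressing hCRTH2, in 10 mM HEPES/KOH. Mean of two or more experiments.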

[3] = target: T3, Prostaglandin D2 receptor 2; assay: Antagonist activity at human CRTH2 expressed in HEK293 cells assessed as inhibition of forskolin-induced increase intracellular [125I]cAMP level by scintillation proximity assay; format: functional, cell-based
How it was run: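 Intracellular cAMP measured by ¹²⁵I-cAMP scintillation proximity assay in Hank's balanced salt solution with 25 mM HEPES and forskolin. Values are the mean of two or more experiments.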

[4] = Half life in Sprague-Dawley rat at 5 mg/kg, po and 1 mg/kg, iv; format: ADME, organism-based; details: in vivo
How it was run: (§1)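 Rats dosed PO at 5 mg/kg (5 mL/kg) in 0.5% methocel and IV at 1 mg/kg (1 mL/kg) in 60% PEG 200; n = 2.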

[5] = Volume of distribution in Sprague-Dawley rat at 5 mg/kg, po and 1 mg/kg, iv; format: ADME, organism-based; details: in vivo; how it was run: as §1
[6] = Clearance in Sprague-Dawley rat at 5 mg/kg, po and 1 mg/kg, iv; format: ADME, organism-based; details: in vivo; how it was run: as §1
[7] = Bioavailability in Sprague-Dawley rat at 5 mg/kg, po and 1 mg/kg, iv; format: ADME, organism-based; details: in vivo; how it was run: as §1
Cytochrome P450 2C9 = Cytochrome P450 2C9 (Homo sapiens, UniProt P11712); assay: Inhibition of CYP2C9; format: ADME
Chain of Cytochrome P450 2C9 (P11712 whole entry): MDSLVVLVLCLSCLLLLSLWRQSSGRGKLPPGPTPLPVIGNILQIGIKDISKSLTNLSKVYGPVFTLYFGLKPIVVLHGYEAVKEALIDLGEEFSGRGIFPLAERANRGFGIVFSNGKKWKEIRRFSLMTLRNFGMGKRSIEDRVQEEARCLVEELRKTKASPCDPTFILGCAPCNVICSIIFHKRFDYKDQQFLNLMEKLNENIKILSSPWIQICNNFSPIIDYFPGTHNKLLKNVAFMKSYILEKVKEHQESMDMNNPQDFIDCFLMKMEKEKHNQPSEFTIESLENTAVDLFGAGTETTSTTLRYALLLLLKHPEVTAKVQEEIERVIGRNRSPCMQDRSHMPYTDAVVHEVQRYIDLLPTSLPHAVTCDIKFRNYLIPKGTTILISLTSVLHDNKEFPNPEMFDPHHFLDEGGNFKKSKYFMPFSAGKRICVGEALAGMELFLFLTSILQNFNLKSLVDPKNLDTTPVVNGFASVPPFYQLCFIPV
How it was run: (§2)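 CYP2C9 and CYP3A4 inhibition IC50 values, averaged over at least two experiments.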

Cytochrome P450 3A4 = Cytochrome P450 3A4 (Homo sapiens, UniProt P08684); assay: Inhibition of CYP3A4; format: ADME; how it was run: as §2
Chain of Cytochrome P450 3A4 (P08684 whole entry): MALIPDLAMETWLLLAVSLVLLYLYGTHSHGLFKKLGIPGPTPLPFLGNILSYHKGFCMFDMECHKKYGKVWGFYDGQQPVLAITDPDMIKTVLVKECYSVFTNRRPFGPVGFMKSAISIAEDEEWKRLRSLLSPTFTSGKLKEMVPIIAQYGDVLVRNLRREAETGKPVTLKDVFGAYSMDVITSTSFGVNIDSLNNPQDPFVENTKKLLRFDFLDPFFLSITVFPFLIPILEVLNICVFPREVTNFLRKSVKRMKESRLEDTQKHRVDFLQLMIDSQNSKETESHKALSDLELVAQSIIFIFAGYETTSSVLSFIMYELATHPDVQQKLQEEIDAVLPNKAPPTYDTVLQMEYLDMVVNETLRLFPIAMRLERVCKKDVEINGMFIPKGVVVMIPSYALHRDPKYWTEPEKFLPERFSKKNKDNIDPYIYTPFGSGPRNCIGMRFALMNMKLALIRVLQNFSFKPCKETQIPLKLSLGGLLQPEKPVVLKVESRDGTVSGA

[8] = (§3) Bioavailability in Sprague-Dawley rat at 1 mg/kg, iv; format: ADME, organism-based; details: Sprague-Dawley, in vivo
Rattus norvegicus = assay: as §3; format: ADME, organism-based; details: in vivo

Row | Ki [1] | Ki (Thromboxane A2 receptor) | Ki [2] | IC50 [3] | half-life [4] | Vd [5] | clearance [6] | bioavailability [7] | IC50 (Cytochrome P450 2C9) | IC50 (Cytochrome P450 3A4) | bioavailability [8] | F (Rattus norvegicus) | SMILES
1 | > 3.4 µM | > 6.8 µM | 6.72 µM | – | – | – | – | – | – | – | – | – | CN([C@@H]1CCc2c(CC(=O)O)c3cnccc3n2C1)S(=O)(=O)c1ccc(F)cc1
2 | > 12 µM | > 22 µM | 0.139 µM | 0.351 µM | – | – | – | – | – | – | – | – | CN([C@@H]1CCc2c(CC(=O)O)c3ccncc3n2C1)S(=O)(=O)c1ccc(F)cc1
3 | > 18 µM | > 27 µM | 0.0018 µM | 0.0032 µM | – | – | – | – | – | – | – | – | CN([C@@H]1CCc2c(CC(=O)O)c3ccc(Cl)nc3n2C1)S(=O)(=O)c1ccc(F)cc1
4 | > 38 µM | > 71 µM | 0.0034 µM | 0.0057 µM | 4 h | 0.67 L/kg | 3.6 mL/min/kg | 84% | > 50 µM | > 50 µM | – | – | C[C@@H](C(=O)N(C)[C@@H]1CCc2c(CC(=O)O)c3cccnc3n2C1)c1ccc(F)cc1
5 | > 4 µM | > 7.2 µM | 0.0034 µM | 0.0047 µM | 2.1 h | 4.58 L/kg | 28 mL/min/kg | 20% | – | – | – | – | CN(C(=O)C1(c2ccc(F)cc2)CCC1)[C@@H]1CCc2c(CC(=O)O)c3cccnc3n2C1
6 | > 4 µM | > 7.2 µM | 0.0051 µM | 0.0044 µM | – | – | – | – | – | – | – | – | CN(C(=O)C1(c2ccc(F)cc2)CC1(C)C)[C@@H]1CCc2c(CC(=O)O)c3cccnc3n2C1 (stereo partly specified)
7 | > 1.3 µM | > 7 µM | 7.19 µM | – | – | – | – | – | – | – | – | – | CN([C@@H]1CCc2c(CC(=O)O)c3ncccc3n2C1)S(=O)(=O)c1ccc(F)cc1
8 | > 12 µM | > 22 µM | 0.0211 µM | 0.0738 µM | – | – | – | – | – | – | – | – | C[C@H](C(=O)N(C)[C@@H]1CCc2c(CC(=O)O)c3cccnc3n2C1)c1ccc(F)cc1
9 | > 4 µM | > 7.2 µM | 0.0115 µM | 0.007 µM | – | – | – | – | – | – | – | – | CN(C(=O)C1(c2ccc(F)cc2)CCOCC1)[C@@H]1CCc2c(CC(=O)O)c3cccnc3n2C1
10 | > 3.7 µM | > 6.8 µM | 0.0036 µM | 0.0075 µM | 3.1 h | 2.2 L/kg | 12 mL/min/kg | 63% | – | – | – | – | CN(C(=O)C1(c2ccc(F)cc2)CC1)[C@@H]1CCc2c(CC(=O)O)c3cccnc3n2C1
11 | > 47 µM | > 22 µM | 0.0033 µM | 0.0034 µM | 7.5 h | 0.23 L/kg | 0.4 mL/min/kg | 50% | > 50 µM | > 50 µM | – | – | CN([C@@H]1CCc2c(CC(=O)O)c3cccnc3n2C1)S(=O)(=O)c1ccc(F)cc1
12 | – | – | – | – | 4.1 h | 1.15 L/kg | 3.9 mL/min/kg | – | – | – | 138% | – | CN([C@@H]1CCc2c(CC(=O)O)c3ccccc3n2C1)S(=O)(=O)c1ccc(F)cc1 [MK-7246]
13 | > 10 µM | > 21 µM | 0.0047 µM | 0.0035 µM | 1.9 h | 1.54 L/kg | 21 mL/min/kg | – | – | – | – | 156% | CN(C(=O)C(C)(C)c1ccc(F)cc1)[C@@H]1CCc2c(CC(=O)O)c3cccnc3n2C1
14 | > 4 µM | > 7.2 µM | 0.0039 µM | 0.0045 µM | 11.6 h | 1.72 L/kg | 18 mL/min/kg | 38% | – | – | – | – | CN(C(=O)C1(c2ccc(F)cc2)CCCC1)[C@@H]1CCc2c(CC(=O)O)c3cccnc3n2C1
15 | > 3.8 µM | > 1 µM | 0.0019 µM | 0.0036 µM | – | – | – | – | – | – | – | – | CN([C@@H]1CCc2c(CC(=O)O)c3ccc(-c4ccc(F)cc4)nc3n2C1)S(=O)(=O)c1ccc(F)cc1
